Activity calls are given as the source filed them. The rule behind the calls is not given here.
Columns and labels:
Cannabinoid receptor 1 [1] = target: T1, Cannabinoid receptor 1 (Homo sapiens, UniProt P21554); assay: Displacement of [3H]CP-55940 from human CB1 receptor expressed in CHO cell membrane after 90 mins by scintillation counting analysis; format: cell membranes
In short: (§1)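 Membranes from CHO cells stably expressing human CB₁ (G418-maintained), suspended in 50 mM Tris-HCl, 0.5% BSA, 5 mM MgCl₂, 2.5 mM EDTA, pH 7.4. Displacement of 0.5 nM [³H]CP-55,940 by 1 nM–10 μM compound, 90 min, 30 °C. Filtration on GF/C, scintillation counting. Cheng-Prusoff Ki, LIGAND fitting; mean SEM, n = 4.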

Homo sapiens = species on record: Homo sapiens; assay: Selectivity index, ratio of Ki for human CB1 receptor to Ki for human CB2 receptor
Cannabinoid receptor 2 [2] = target: T2, Cannabinoid receptor 2 (Homo sapiens, UniProt P34972); assay: Displacement of [3H]CP-55940 from human CB2 receptor expressed in CHO cell membrane after 60 mins by scintillation counting analysis; format: cell membranes
T2 sequence (P34972 whole entry): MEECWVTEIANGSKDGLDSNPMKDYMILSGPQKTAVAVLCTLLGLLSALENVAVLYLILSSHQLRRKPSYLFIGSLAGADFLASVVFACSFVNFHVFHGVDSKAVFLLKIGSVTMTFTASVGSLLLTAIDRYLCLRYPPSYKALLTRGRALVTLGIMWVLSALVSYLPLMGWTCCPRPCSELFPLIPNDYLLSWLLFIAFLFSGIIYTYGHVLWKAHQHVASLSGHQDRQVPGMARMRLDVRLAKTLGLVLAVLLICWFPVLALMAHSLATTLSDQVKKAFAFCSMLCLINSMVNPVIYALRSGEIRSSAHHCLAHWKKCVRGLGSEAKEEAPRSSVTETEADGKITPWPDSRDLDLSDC
In short: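 Human CB₂-expressing CHO cell membranes in 50 mM Tris-HCl, 0.5% BSA, 5 mM MgCl₂, 1 mM EDTA, pH 7.4. Binding of 0.5 nM [³H]CP-55,940 competed with 1 nM–10 μM compound for 60 min at 30 °C, then GF/C filtration and scintillation counting. Ki by Cheng-Prusoff from IC50; mean SEM of n = 4.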

Cannabinoid receptor 1 [3] = target: Cannabinoid receptor 1 (Rattus norvegicus, UniProt P20272); assay: Displacement of [3H]CP-55940 from Sprague-Dawley rat brain CB1 receptor after 90 mins by scintillation counting analysis
Chain of Cannabinoid receptor 1 (Rattus norvegicus, UniProt P20272) (P20272 whole entry): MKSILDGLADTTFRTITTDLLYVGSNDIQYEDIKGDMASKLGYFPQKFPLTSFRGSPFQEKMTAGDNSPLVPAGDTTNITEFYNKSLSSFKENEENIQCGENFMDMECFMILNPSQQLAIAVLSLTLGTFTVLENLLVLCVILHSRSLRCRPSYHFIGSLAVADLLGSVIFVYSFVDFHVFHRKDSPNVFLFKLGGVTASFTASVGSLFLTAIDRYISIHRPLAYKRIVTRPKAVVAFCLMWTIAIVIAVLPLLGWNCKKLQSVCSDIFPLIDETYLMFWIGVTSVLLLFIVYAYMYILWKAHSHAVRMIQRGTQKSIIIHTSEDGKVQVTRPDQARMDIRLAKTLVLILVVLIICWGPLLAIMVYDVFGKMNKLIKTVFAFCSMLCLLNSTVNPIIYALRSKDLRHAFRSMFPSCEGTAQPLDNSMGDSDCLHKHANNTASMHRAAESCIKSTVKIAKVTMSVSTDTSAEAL
In short: (§2)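 Competition with [³H]CP-55,940 (1.0 nM stated in rat CB₁ section; 0.5 nM in general protocol) against 1 nM–10 μM compound, 90 min at 30 °C. GF/C filtration, scintillation counting. Ki via Cheng-Prusoff; mean SEM, n = 4.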

Cannabinoid receptor 2 [4] = target: T2, Cannabinoid receptor 2; assay: Inverse agonist activity at human CB2 receptor expressed in CHO cell membrane assessed as increase in forskolin-stimulated cAMP production by scintillation counting analysis; format: functional, cell membranes
Cannabinoid receptor 2 [5] = target: T2, Cannabinoid receptor 2; assay: Inverse agonist activity at human CB2 receptor expressed in CHO cell membrane assessed as increase in forskolin-stimulated cAMP production at 1 to 10 uM by scintillation counting analysis in presence of WIN55212-2
Cannabinoid receptor 2 [6] = target: T2, Cannabinoid receptor 2; assay: Inverse agonist activity at human CB2 receptor expressed in CHO cell membrane assessed as increase in forskolin-stimulated cAMP production at 1 uM by scintillation counting analysis relative to WIN55212-2
In short: (§3)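 Whole hCB₂ CHO cells (1 × 10⁶/assay) in HEPES-buffered saline with glucose, pH 7.4, preincubated 10 min at 37 °C with 0.5 mM Ro 20-1724. Compound at 1 or 10 μM with 1 μM forskolin. Stopped with cold 6% TCA, ether-extracted; cAMP measured by [³H]cAMP competition binding with adrenal binding protein. Expressed as % increase versus WIN 55,212-2 (set −100%); n = 4.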

Cannabinoid receptor 2 [7] = target: T3, Cannabinoid receptor 2 (Rattus norvegicus, UniProt Q9QZN9); assay: Displacement of [3H]CP-55940 from Sprague-Dawley rat spleen CB2 receptor after 60 mins by scintillation counting analysis
T3 sequence (Q9QZN9 whole entry): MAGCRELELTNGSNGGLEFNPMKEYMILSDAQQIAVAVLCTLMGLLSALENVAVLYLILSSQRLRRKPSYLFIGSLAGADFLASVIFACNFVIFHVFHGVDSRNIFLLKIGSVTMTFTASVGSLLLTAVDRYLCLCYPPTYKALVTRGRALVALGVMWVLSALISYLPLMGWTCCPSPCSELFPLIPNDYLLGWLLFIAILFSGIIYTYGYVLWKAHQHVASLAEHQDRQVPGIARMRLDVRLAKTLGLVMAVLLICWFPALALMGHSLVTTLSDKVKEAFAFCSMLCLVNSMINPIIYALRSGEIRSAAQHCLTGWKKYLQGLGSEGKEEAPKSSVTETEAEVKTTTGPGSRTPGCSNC
In short: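 Competed against 0.5 nM [³H]CP-55,940 using 1 nM–10 μM compound for 60 min at 30 °C. Bound ligand collected on GF/C filters and counted. Ki from IC50 by Cheng-Prusoff; mean SEM of n = 4.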

Cannabinoid receptor 2 [8] = target: T2, Cannabinoid receptor 2; assay: Inverse agonist activity at human CB2 receptor expressed in CHO cell membrane assessed as increase in forskolin-stimulated cAMP production at 10 uM by scintillation counting analysis relative to WIN55212-2; in short: as §3
Cannabinoid receptor 1 [9] = target: T1, Cannabinoid receptor 1; assay: Displacement of [3H]CP-55940 from human CB1 receptor expressed in CHO cell membrane at > 10 uM after 90 mins by scintillation counting analysis; format: cell membranes; in short: as §1
[10] = target: Cannabinoid receptor 1 (Rattus norvegicus) (UniProt P20272); assay: Displacement of [3H]CP-55940 from Sprague-Dawley rat brain CB1 receptor at > 10 uM after 90 mins by scintillation counting analysis; in short: as §2
Chain of Cannabinoid receptor 1 (Rattus norvegicus) (P20272 whole entry): as the sequence (P20272 whole entry) above

T1 sequence (P21554 whole entry): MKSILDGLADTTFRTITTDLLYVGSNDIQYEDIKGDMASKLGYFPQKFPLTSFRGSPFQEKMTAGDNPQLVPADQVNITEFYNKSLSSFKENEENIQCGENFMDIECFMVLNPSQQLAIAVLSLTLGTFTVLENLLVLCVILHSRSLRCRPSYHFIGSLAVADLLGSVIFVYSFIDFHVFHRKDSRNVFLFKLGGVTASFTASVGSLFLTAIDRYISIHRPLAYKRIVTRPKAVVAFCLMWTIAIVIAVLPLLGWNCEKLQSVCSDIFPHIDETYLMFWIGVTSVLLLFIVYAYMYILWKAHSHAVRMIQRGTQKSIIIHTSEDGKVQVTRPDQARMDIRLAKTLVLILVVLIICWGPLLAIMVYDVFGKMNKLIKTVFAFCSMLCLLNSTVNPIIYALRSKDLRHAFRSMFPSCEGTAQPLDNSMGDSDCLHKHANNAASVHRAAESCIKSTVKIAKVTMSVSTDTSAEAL

Structure (SMILES)	Ki (Cannabinoid receptor 1 [1]) [nM]	Ratio Ki (Homo sapiens)	Ki (Cannabinoid receptor 2 [2]) [nM]	Ki (Cannabinoid receptor 1 [3]) [nM]	EC50 (Cannabinoid receptor 2 [4]) [nM]	Activity (Cannabinoid receptor 2 [5])	Activity (Cannabinoid receptor 2 [6]) [%]	Ki (Cannabinoid receptor 2 [7]) [nM]	Activity (Cannabinoid receptor 2 [8]) [%]	Activity (Cannabinoid receptor 1 [9]) [%]	Activity [10] [%]
CCCCCn1cc(C(=O)NC23CC4CC(CC(C4)C2)C3)c(=O)n2nc(CC)cc12	120	143	0.84	150	95	Active	173	0.96	243	–	–
CCCCCn1cc(C(=O)NC2CCCCCC2)c(=O)n2nc(-c3ccc(C)cc3)cc12	> 10000	> 970	10.3	> 10000	–	–	81	13.2	107	39	49
CCCCCn1cc(C(=O)NC2CCCCCC2)c(=O)n2nc(-c3ccc(Cl)cc3)cc12	> 10000	> 1580	6.31	> 10000	–	–	121	6.53	162	40	47
CCCCCn1cc(C(=O)NC2CCCCC2)c(=O)n2nc(-c3ccc(Cl)cc3)cc12	> 10000	> 181	55	> 10000	–	–	79	58	94	15	8
CCCCCn1cc(C(=O)NC2CCCCCC2)c(=O)n2nc(-c3ccc(Cl)cc3Cl)cc12	> 10000	> 270	37	> 10000	–	–	61	40	77	39	49
CCCCCn1cc(C(=O)NC23CC4CC(CC(C4)C2)C3)c(=O)n2nc(-c3ccco3)cc12	> 10000	> 2030	4.92	> 10000	–	–	107	5.14	124	34	40
CCCCCn1cc(C(=O)NC23CC4CC(CC(C4)C2)C3)c(=O)n2nc(-c3ccccc3Cl)cc12	> 10000	> 1610	6.21	> 10000	–	–	114	6.32	136	41	48
CCCCCn1cc(C(=O)NC2CCCCC2)c(=O)n2nc(-c3ccco3)cc12	> 10000	> 1050	9.52	> 10000	–	–	73	10.4	103	21	30
CCCCCn1cc(C(=O)NC23CC4CC(CC(C4)C2)C3)c(=O)n2nc(-c3ccc(C)cc3)cc12	> 10000	> 2930	3.41	> 10000	–	–	138	3.82	168	38	45
CCCCCn1cc(C(=O)NC23CC4CC(CC(C4)C2)C3)c(=O)n2nc(-c3cc(C)cs3)cc12	> 10000	> 666	15	> 10000	–	–	71	18	97	13	15
CCCCCn1cc(C(=O)NC23CC4CC(CC(C4)C2)C3)c(=O)n2nc(-c3c(Cl)cccc3Cl)cc12	> 10000	> 102	98	> 10000	–	–	38	110	62	21	18
CCCCCn1cc(C(=O)NC2CCCCCC2)c(=O)n2nc(C(C)(C)C)cc12	605	84	7.22	650	351	–	151	7.52	213	–	–
CCCCCn1cc(C(=O)NC23CC4CC(CC(C4)C2)C3)c(=O)n2nc(C)c(-c3ccc(OC)cc3)c12	> 10000	> 28	350	> 10000	–	–	36	434	60	4	5
CCCCCn1cc(C(=O)NC23CC4CC(CC(C4)C2)C3)c(=O)n2nc(-c3ccccc3)cc12	> 10000	> 3910	2.56	> 10000	195	–	163	2.74	195	43	40
